Measurements: ChEMBL document CHEMBL3414458, “Discovery of novel 2,5-dioxoimidazolidine-based P2X(7) receptor antagonists as constrained analogues of KN62” (J Med Chem, 2015)

Legend:
P2X purinoceptor 7 [1] = target: T1, P2X purinoceptor 7 (Homo sapiens, UniProt Q99572); assay: Antagonist activity at human P2X7 receptor
T1 sequence (Q99572 whole entry): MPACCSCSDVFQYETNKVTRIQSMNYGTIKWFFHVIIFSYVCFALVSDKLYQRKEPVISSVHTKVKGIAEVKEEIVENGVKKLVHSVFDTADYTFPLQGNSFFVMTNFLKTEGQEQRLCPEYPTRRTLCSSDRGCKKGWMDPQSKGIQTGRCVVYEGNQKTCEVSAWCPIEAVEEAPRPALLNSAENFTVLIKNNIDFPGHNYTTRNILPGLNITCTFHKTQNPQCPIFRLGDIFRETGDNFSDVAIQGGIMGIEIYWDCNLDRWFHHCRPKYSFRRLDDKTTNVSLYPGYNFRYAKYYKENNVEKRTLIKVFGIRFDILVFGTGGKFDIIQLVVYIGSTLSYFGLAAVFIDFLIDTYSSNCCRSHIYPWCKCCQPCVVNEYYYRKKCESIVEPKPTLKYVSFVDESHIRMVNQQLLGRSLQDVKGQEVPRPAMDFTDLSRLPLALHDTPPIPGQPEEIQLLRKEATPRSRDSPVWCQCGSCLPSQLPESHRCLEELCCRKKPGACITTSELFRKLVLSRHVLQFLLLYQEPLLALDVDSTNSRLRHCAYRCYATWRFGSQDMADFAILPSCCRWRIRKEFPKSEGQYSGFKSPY

P2X purinoceptor 7 [2] = target: T2, P2X purinoceptor 7 (Mus musculus, UniProt Q9Z1M0); assay: Antagonist activity at P2X7 receptor in LPS-primed mouse J774.A1 cells assessed as inhibition of ATP-induced IL-1beta release after 30 mins by ELISA; format: cell-based
T2 sequence (Q9Z1M0 whole entry): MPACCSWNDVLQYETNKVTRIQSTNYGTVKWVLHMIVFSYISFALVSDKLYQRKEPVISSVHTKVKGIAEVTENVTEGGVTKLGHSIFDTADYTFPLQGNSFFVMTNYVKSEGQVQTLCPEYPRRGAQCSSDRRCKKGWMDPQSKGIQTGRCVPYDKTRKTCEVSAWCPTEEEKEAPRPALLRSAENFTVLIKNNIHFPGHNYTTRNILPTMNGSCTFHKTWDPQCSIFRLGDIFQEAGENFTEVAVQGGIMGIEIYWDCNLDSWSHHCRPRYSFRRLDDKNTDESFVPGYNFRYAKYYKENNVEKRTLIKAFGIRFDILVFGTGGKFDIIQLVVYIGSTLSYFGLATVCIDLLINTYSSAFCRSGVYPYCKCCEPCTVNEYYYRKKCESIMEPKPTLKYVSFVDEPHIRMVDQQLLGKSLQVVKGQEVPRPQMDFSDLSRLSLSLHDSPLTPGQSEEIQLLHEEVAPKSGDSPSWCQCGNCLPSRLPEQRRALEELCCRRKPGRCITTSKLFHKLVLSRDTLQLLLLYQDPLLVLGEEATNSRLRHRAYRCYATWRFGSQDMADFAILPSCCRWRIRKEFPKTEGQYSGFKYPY
How it was run: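 J774.A1 mouse cells stimulated with 5 mM ATP; IL-1β release measured, with IC50 taken from concentration-response data.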

[3] = target: T3, P2X purinoceptor 7 (Rattus norvegicus) (UniProt Q64663); assay: Antagonist activity at P2X7 receptor in neuropathic rat dorsal horn assessed as inhibition of long term potentiation-induced neropathic pain at 20 uM relative to control; conditions: Dorsal horn of spinal cord
T3 sequence (whole entry): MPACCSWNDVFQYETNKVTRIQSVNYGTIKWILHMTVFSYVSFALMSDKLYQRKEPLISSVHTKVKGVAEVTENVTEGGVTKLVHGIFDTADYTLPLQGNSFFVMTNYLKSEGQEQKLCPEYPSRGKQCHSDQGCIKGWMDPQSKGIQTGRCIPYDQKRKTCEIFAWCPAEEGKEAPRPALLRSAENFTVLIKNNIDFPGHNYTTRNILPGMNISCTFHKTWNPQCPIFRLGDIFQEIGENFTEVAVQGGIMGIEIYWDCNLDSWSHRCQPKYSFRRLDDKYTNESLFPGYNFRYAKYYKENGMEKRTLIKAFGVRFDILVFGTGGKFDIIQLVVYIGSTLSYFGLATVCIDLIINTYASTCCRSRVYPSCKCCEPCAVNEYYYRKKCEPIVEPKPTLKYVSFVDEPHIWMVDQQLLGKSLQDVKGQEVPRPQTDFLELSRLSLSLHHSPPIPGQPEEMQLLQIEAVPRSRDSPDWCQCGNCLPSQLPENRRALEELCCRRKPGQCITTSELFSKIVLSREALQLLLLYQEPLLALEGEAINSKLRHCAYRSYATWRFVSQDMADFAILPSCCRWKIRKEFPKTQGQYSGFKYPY
How it was run: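 Ex vivo spinal cord preparation: LTP-induced pain signalling recorded in the dorsal horn of neuropathic rats. Pregabalin served as the positive control.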

[4] = AUClast in rat at 10 mg/kg, ip; format: ADME, organism-based; parameters: time 0 - last, dose 10 mg/kg, route intraperitoneal; conditions: plasma
How it was run: (§1)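 Rats were dosed with the test agent intraperitoneally or by intravenous injection. Drug levels were followed in plasma over time after dosing. Intravenous and intraperitoneal exposures were compared to give absolute bioavailability.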

[5] = Bioavailability in rat at 10 mg/kg, ip; format: ADME, organism-based; conditions: in vivo
How it was run: (§2)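 Rats dosed 10 mg/kg intraperitoneally; plasma concentrations were measured, and absolute bioavailability was calculated relative to intravenous dosing.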

[6] = Cmax in rat at 10 mg/kg, ip; format: ADME, organism-based; parameters: dose 10 mg/kg, route intraperitoneal; conditions: in vivo; how it was run: as §2
P2X purinoceptor 7 [7] = target: T1, P2X purinoceptor 7; assay: Antagonist activity at recombinant human P2X7 receptor expressed in HEK293 cells assessed as inhibition of BzATP-induced intracellular ethidium bromide uptake after 2 hrs by fluorescence assay; format: cell-based
How it was run: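 Human HEK293 cells stably expressing recombinant human P2X7; ethidium accumulation stimulated by BzATP was measured.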

[8] = AUClast in rat at 20 mg/kg, iv; format: ADME, organism-based; parameters: time 0 - last, dose 20 mg/kg, route intravenous; conditions: plasma; how it was run: as §1
[9] = Terminal half life in rat at 20 mg/kg, iv; format: ADME, organism-based; parameters: dose 20 mg/kg, route intravenous; conditions: in vivo, read-out: beta t1/2
How it was run: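 Rats dosed intravenously; mean terminal half-life was derived from the plasma concentration decline.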

[10] = Half life in rat at 10 mg/kg, ip; format: ADME, organism-based; parameters: dose 10 mg/kg, route intraperitoneal; conditions: in vivo
P2X purinoceptor 7 [11] = target: T1, P2X purinoceptor 7; assay: Antagonist activity at P2X7 receptor in LPS/IFN-gamma-differentiated human THP1 cells assessed as inhibition of BzATP-induced IL-1beta release preincubated for 30 mins followed by BzATP induction measured after 30 mins by ELISA; format: cell-based, THP-1
How it was run: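 Human THP-1 monocytes, LPS-primed, stimulated with BzATP; IL-1β release measured by ELISA. Active compounds were screened at 1 µM, and full concentration-response curves were run to obtain IC50.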

[12] = target: T4, P2X purinoceptor 7 (Homo sapiens) (UniProt Q99572); assay: Antagonist activity at recombinant human P2X7 receptor expressed in HEK293 cells assessed as inhibition of BzATP-induced intracellular ethidium bromide uptake at 10 uM after 2 hrs by fluorescence assay; format: cell-based
T4 sequence (whole entry): T1 sequence (Q99572 whole entry)

O=C([C@@H]1Cc2ccc(OS(=O)(=O)c3cccc4cnccc34)cc2CN1S(=O)(=O)c1cccc2cnccc12)N1CCN(c2ccccc2)CC1
IC50 (P2X purinoceptor 7 [1]): < 1000 nM

CC(C)(C)OC(=O)N1CCN(C(=O)[C@H](Cc2ccc(OS(=O)(=O)c3cccc4cnccc34)cc2)NS(=O)(=O)c2cccc3cnccc23)CC1
IC50 (P2X purinoceptor 7 [1]): 41 nM

O=C(NCC12CC3CC(CC(C3)C1)C2)c1cc(CCCNCCCO)ccc1Cl
IC50 (P2X purinoceptor 7 [2]): > 60000 nM

O=C(N[C@@H](Cc1ccc(OS(=O)(=O)c2ccc([N+](=O)[O-])cc2)cc1)C(=O)N1CCN(C(=O)c2ccccc2)CC1)OCc1ccccc1
IC50 (P2X purinoceptor 7 [1]): 34 nM

CC(C)C[C@H](CN)CC(=O)O
inhibition [3]: 31%

O=C1NC(=O)N(C2CCN(C(=O)c3ccc(Cl)c(C(F)(F)F)c3)CC2)C1Cc1ccc(OS(=O)(=O)c2cccc3cnccc23)cc1 (racemic)
AUC(0-t) [4]: 1520 ng·h/mL | bioavailability [5]: 86% | Cmax [6]: 400 ng/mL | IC50 (P2X purinoceptor 7 [7]): 70 nM | AUC(0-t) [8]: 3530 ng·h/mL | IC50 (P2X purinoceptor 7 [2]): 11800 nM | half-life [9]: 1.29 h | half-life [10]: 2.15 h | IC50 (P2X purinoceptor 7 [11]): 50 nM

O=C1NC(=O)N(C2CCN(C(=O)CC34CC5CC(CC(C5)C3)C4)CC2)C1c1ccc(OS(=O)(=O)c2cccc3cnccc23)cc1 (racemic)
inhibition [12]: 46%

O=C1NC(=O)N(C2CCN(C(=O)c3ccc(Cl)c(C(F)(F)F)c3)CC2)C1c1ccc(OS(=O)(=O)c2cccc3cnccc23)cc1 (racemic)
inhibition [12]: 30%
